# Screens from PubChem BioAssay.
# A selection: hits, their analogues and other compounds. The true share with any hit is near 1.9%.
# TAG inh: inhibitors of triacylglycerol accumulation; H9c2 cells, Nile Red lipid (TAG) fluorescence; cells loaded with 200 µM oleic acid; inhibition, % at 12.5 µM; actives 0.66% (n = 230,000); AID 651582;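 active = pattern-corrected inhibition of lipid staining of at least 50% with the nuclear-stain viability signal not falling by more than 50%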
# Rad51 HR inh: Rad51 (human) homologous recombination inhibition; Q06609; hRad51 DNA strand exchange, fluorescence dequenching; inhibition, % at 10 µM; actives 0.085% (n = 200,000);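 active = inhibition above 40% at the single screening dose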
#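 System: hRad51 filaments on single-stranded DNA; reagent: Fluorescein- and BHQ1-tagged 47-mer duplex; compound dosing: one concentration, 10 µM final; timing: filaments 15 min 37 °C, then compound 30 min; measured by: fluorescein emission 520 nm, excitation 485 nm; benchmarks: per-plate controls and blanks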
# ABHD5 PLIN5 PPI: ABHD5-PLIN5 protein interaction inhibition; Q00G26+Q8WTS1; Split G. princeps luciferase complementation, luminescence, 4 h; inhibition, % at 4 µM; actives 0.78% (n = 360,000); AID 602281;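 active = inhibition above the mean inhibition across every tested compound plus 3 SD, cut at about 22% in these data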
# Target sequence (Q00G26 whole entry, looked up): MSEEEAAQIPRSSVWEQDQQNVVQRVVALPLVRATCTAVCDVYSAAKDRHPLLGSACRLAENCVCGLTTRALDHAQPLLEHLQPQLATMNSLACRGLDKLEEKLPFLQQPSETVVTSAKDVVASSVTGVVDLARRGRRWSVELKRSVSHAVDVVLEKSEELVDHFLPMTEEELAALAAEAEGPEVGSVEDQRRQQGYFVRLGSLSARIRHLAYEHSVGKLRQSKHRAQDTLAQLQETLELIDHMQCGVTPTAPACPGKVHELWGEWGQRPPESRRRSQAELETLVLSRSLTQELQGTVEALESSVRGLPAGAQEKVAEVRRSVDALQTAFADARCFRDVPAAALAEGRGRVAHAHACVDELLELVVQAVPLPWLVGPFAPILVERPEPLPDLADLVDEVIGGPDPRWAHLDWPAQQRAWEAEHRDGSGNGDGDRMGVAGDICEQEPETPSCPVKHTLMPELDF
# Target sequence (Q8WTS1 whole entry, looked up): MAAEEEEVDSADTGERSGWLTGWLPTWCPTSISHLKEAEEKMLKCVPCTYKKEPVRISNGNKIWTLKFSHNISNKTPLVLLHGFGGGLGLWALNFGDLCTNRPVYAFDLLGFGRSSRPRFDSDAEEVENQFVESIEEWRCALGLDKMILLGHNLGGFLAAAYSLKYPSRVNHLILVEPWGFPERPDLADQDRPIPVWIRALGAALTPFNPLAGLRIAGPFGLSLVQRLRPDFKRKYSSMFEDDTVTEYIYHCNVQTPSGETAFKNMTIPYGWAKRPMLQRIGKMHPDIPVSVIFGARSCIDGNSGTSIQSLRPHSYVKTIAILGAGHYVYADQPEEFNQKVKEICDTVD
# HIF activator: HIF pathway transcriptional activation. U2OS HRE-luciferase reporter, luminescence; normalized: DMSO 0%, desferrioxamine 100%. actives 0.32% (n = 300,000). activation, % at 7.5 µM (by protocol);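 active = mean activation of at least 10% of the iron chelator positive control signal, with at least half of replicates also reaching 10%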
# GAA850 FXN act: increases GAA850 frataxin promoter reporter activity; activation, % at 6 µM; actives 0.56% (n = 360,000); HEK293 lucGAA850 FXN promoter luciferase reporter, 24 h; percent of 10 µM SAHA response;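 active = activation above the average of all compounds screened plus 3 SD, cutoff fixed separately per campaign, cut at about 7.5% in these data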
# Hsp70 act: transcriptional activators of Hsp70. HeLa Hsp70 promoter luciferase reporter, luminescence; scaled: vehicle 0, proteasome-inhibitor control 100%. actives 0.04% (n = 200,000). activation, % at 10 µM;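 active = activation above the mean across all tested compounds plus 3 SD, cutoff set per campaign, cut at about 5.5% in these data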
# H9c2 TAG conf: confirmation of triacylglycerol accumulation inhibitors. inhibition, % at 12.5 µM. H9c2 lipid accumulation, Nile Red fluorescence; cells loaded with 200 µM oleic acid. shares compounds with TAG inh. actives 71% (n = 990);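 active = mean inhibition across replicates of 40% or more; inactive = mean inhibition below 40%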
# A number is an active result; – = inactive; · = not tested or not shown.
SMILES,TAG inh,Rad51 HR inh,ABHD5 PLIN5 PPI,HIF activator,GAA850 FXN act,Hsp70 act,H9c2 TAG conf
CCC(C)(C)NC(=O)C(c1ccc(OC)cc1)N(Cc1ccco1)C(=O)CCC(=O)Nc1cc(C)on1 (stereo unspecified),69.8,–,–,–,–,–,56.8
COc1ccc(NC(=O)CN(C)C(=O)c2ccc(S(=O)(=O)Nc3ccccc3F)cc2)cc1,–,·,–,–,–,·,·
O=C(C[C@H]1C[C@H](C(=O)N2CCOCC2)[C@@]2(CCC3CCCC3)c3[nH]c4cc(-c5ccco5)ccc4c3CCN2C1=O)NCC12CC3CC(CC(C3)C1)C2,61.6,·,–,·,–,·,76.6
Nc1ccc2ccccc2c1N=Nc1ccccc1,56.5,·,–,·,–,·,52.8
CC(C)c1ccc(Nc2ncc3c(n2)CCN(C(=O)Nc2ccc(F)c(Cl)c2)C3)cc1,86.8,·,–,·,–,·,87.8
COC(=O)[C@@H](CC(C)C)N(Cc1ccccc1)S(=O)(=O)N(Cc1ccccc1)[C@@H](CC(C)C)C(=O)OC,62,·,–,·,–,·,–
CNC(=S)NN=C(C)c1ccc(OC)cc1O,72,·,–,·,–,·,41
Nc1c(C(=O)Nc2ccccc2)c2nc3ccccc3nc2n1CCCN1CCOCC1,83.1,·,–,–,–,·,86.0
Nc1nc(NS(=O)(=O)c2ccc(Cl)cc2)nn1-c1ccccc1,–,–,–,–,–,·,·
Cc1ccc(NC(=O)c2ccc(OCc3c(C)noc3C)cc2)nc1,–,·,–,·,–,·,·
Cc1c(C(=O)NCc2cccs2)sc(=O)n1Cc1ccc(S(=O)(=O)N(C)C)cc1,–,·,–,·,–,·,·
O=C(Nc1cccc([N+](=O)[O-])c1)C1CC(=O)N(C2CCCCC2)C1 (stereo unspecified),–,–,–,–,–,–,·
CCOc1ccccc1NC(=O)c1cccc(NC(=O)c2ccco2)c1,79,–,–,–,–,–,82
CCN1CCN(c2ncc3c(n2)CC(c2cc(OC)c(OC)c(OC)c2)CC3=O)CC1 (stereo unspecified),60.2,–,–,–,–,–,81.6
O=C(O)/C=C/c1cccc(OCc2ccccc2)c1,–,–,–,–,–,–,·
O=C(NCc1ccco1)c1cnn2c(C(F)(F)F)cc(-c3ccccc3)nc12,·,–,–,–,–,–,·
COc1cccc(NC(=O)COc2cc(O)c3c(c2)OC(C)(C)CC3=O)c1,·,·,–,–,–,·,·
CCOc1ccccc1-c1nc(-c2ccc(NC(=O)Cc3ccccc3OC)cc2)no1,71,–,–,–,–,–,46
COc1cc(CC(=O)OCC(=O)c2ccc3c(c2)OCCO3)cc(OC)c1OC,68,–,–,–,–,–,49
CNC(=O)c1ccc(-c2sc3nc(N4CCOCC4)c4c(c3c2N)CC(C)(C)OC4)o1,51.7,–,–,–,–,–,66.5
O=C(N/N=C/c1cn(-c2ccccc2)nc1-c1cc2ccccc2o1)c1c[nH]c2ccccc12,58.8,·,–,–,–,–,59.9
CSc1ccc(C2=C/C(=C3/SC(=S)NC3=O)c3ccccc3O2)cc1,59,·,–,·,–,·,58
COC(=O)C1=C(c2ccc(OC)cc2)OC(=O)C1(C)C,60.5,·,–,–,–,·,–
Cc1ccc(C)c(S(=O)(=O)Nc2ccc(-n3cnnn3)cc2)c1,–,·,–,·,–,·,·
CCCC(C(=O)NC(C)(C)C)N(Cc1ccccc1)C(=O)c1snc(C(N)=O)c1N (stereo unspecified),69,·,–,·,–,·,–
SMILES,TAG inh,Rad51 HR inh,ABHD5 PLIN5 PPI,HIF activator,GAA850 FXN act,Hsp70 act,H9c2 TAG conf
CCOC(=O)c1c(CN2CCCCC2)n(C)c2cc(Br)c(O)c(CN(C)C)c12,–,–,–,–,–,–,·
COCCS(=O)(=O)N(Cc1ccc(Br)cc1)[C@@H](C)C(=O)OC,53,·,–,·,–,·,–
CC(C)c1ccc2c(c1)C(c1ccc(N3CCOCC3)cc1)=NNC(c1cccs1)=N2,52.3,–,–,–,–,–,–
N#C/C(=C\c1cccc2ccccc12)c1nn(-c2ccccc2)c(N)c1C#N,·,–,·,–,·,–,·
Cc1c(C(=O)NCCC2=CCCCC2)oc2ccc(S(=O)(=O)N3CCC4(CC3)OCCO4)cc12,52,–,–,–,–,–,–
COc1ccc(Cl)cc1NC(=O)CSc1nnc(COc2ccccc2)n1N,54,–,–,–,–,–,–
Cc1ccccc1/C=N/NC(=O)c1ccc(-n2cnnn2)cc1,–,·,–,·,–,·,·
CCCS(=O)(=O)N1CCCC(C(=O)NCC(OC)OC)C1 (stereo unspecified),–,–,–,–,–,–,·
O=C1OC(N2C(=O)CC[C@H]2C(=O)Nc2ccc(Br)cc2F)c2ccccc21 (stereo partly specified),·,·,–,–,–,·,·
O=C(CCl)N(Cc1ccccc1)c1ccccc1,–,–,–,–,–,–,·
O=C1NC(Cc2ccc(O)cc2)c2nc3cc(Cl)ccc3c(=O)n2-c2cc3ccccc3cc21 (stereo unspecified),–,·,–,·,–,·,·
COC(=O)C1=C(C)N(Cc2ccccc2)C(=NCc2ccccc2)N[C@H]1c1ccccc1,104.8,·,–,·,–,·,53.4
Cc1ccc(OCCNCc2ccccc2)c(C)c1,–,·,–,–,–,·,·
CC(C)N1CSC(=S)N(Cc2ccccc2)C1,68.9,·,–,–,–,–,48.5
COc1ccc(CCNC(=O)CN(c2cc([N+](=O)[O-])ccc2OC)S(C)(=O)=O)cc1OC,–,–,–,–,–,–,·
CNC(=O)c1ccc(-c2sc3nc(N4CCOCC4)c4c(c3c2N)CCCC4)o1,50.7,–,–,–,–,–,74.1
Cc1ccc(CSc2ncn(-c3ccccc3)n2)cc1,·,–,–,–,–,–,·
Cc1ccccc1-n1c(=O)cc(N2CCCCCC2)[nH]c1=O,–,–,–,–,–,–,·
O=C(CC1C[C@H](C(=O)N2CCOCC2)[C@@]2(CCC3CCCC3)c3[nH]c4ccccc4c3CCN2C1=O)NCC12CC3CC(CC(C3)C1)C2 (stereo partly specified),61,·,–,·,–,·,56
CCC(C)(O)c1[nH]c2ccc(C(F)(F)F)cc2c1C (stereo unspecified),–,·,–,–,–,·,·
COc1ccc(/C=C/C(=O)c2cc(Cl)cc(Cl)c2O)c(OC)c1,–,·,–,–,–,·,·
COc1ccc(NC(=O)c2nc(C)c(C3(C)CC(c4ccccc4)=NO3)s2)cc1 (stereo unspecified),76.5,–,–,–,–,·,93.6
O=C(Cc1ccccc1)NCCc1cnc[nH]1,·,·,–,–,–,·,·
